Source: the M2OR odorant receptor database

Tests used:
Settings in all cases: stereoisomer not certain
UniProt E9PZ66 = molecular target: T1, UniProt E9PZ66
T1 sequence (whole entry): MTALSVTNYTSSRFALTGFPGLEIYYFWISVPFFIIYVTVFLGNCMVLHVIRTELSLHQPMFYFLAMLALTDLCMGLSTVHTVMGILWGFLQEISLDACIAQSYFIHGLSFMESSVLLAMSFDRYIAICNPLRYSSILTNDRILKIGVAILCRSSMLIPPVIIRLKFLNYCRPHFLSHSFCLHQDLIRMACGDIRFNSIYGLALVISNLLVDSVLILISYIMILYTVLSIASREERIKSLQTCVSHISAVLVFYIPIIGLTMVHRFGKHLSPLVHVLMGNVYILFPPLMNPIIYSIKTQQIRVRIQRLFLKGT
Summary of the method: (§1)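 Each entry records the cell line, G-protein, co-transfected protein and tags used. Methods varied with the source, often transient luciferase assays in mammalian cell lines. A receptor–molecule pair is called responsive (active) if the original authors judged its signal statistically different from baseline and non-responsive (inactive) otherwise.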

UniProt E9Q4X7 = molecular target: T2, UniProt E9Q4X7
T2 sequence (whole entry): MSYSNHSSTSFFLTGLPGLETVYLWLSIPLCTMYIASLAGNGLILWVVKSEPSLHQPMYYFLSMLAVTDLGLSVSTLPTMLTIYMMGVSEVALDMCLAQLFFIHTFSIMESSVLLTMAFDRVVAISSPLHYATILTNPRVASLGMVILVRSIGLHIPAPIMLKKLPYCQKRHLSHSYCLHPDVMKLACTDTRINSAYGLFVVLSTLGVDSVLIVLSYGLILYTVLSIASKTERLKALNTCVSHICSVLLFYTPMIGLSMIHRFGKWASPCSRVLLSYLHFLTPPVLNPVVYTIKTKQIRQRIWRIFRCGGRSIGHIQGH
Summary of the method: as §1

UniProt E9Q546 = molecular target: T3, UniProt E9Q546
T3 sequence (whole entry): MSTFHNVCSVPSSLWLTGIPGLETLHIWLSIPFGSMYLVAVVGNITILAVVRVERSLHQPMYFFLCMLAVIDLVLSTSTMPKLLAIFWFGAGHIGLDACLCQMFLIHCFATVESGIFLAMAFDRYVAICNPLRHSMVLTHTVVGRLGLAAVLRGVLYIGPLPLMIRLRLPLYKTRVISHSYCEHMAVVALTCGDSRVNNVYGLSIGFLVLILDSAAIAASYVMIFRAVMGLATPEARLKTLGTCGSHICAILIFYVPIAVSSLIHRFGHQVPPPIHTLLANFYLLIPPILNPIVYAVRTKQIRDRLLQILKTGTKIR
Summary of the method: as §1

UniProt E9Q6Z7 = molecular target: T4, UniProt E9Q6Z7
T4 sequence (whole entry): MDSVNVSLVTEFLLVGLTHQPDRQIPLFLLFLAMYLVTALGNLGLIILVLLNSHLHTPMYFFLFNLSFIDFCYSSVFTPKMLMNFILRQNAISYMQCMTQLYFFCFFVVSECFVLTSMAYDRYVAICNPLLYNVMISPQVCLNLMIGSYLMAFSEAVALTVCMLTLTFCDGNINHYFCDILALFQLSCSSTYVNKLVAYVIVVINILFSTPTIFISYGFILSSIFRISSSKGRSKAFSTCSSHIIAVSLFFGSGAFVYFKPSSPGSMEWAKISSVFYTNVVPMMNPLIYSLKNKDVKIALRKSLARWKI
Summary of the method: as §1

UniProt K7N609 = molecular target: T5, UniProt K7N609
T5 sequence (whole entry): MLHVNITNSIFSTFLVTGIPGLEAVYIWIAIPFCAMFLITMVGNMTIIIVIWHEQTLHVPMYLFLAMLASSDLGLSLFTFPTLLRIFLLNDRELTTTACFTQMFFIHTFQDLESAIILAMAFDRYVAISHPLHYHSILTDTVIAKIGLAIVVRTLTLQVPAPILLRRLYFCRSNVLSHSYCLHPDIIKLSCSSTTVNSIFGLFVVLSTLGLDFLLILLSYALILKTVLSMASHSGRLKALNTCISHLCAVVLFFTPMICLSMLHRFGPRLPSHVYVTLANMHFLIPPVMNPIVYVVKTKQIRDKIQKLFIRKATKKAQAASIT
Summary of the method: as §1

Measured: odorant receptor agonist call

CCCCC(=O)CC
inactive: all assays above

c1ccccc1
inactive: all assays above

CCCCCCCCS
inactive: all assays above

CCCCCC(=O)CC
inactive: all assays above

CC(=O)OCc1ccccc1
inactive: all assays above

CCOC(=O)C(C)C
inactive: all assays above

CC12CCC(CC1=O)C2(C)C (centres undefined)
inactive: all assays above

CC(=O)OCC=C(C)C
inactive: all assays above

CCCCCCOC(C)=O
inactive: all assays above

CCCCCO
inactive: UniProt E9Q546 | UniProt K7N609

CC(C)=CCCC(C)=CCO
inactive: all assays above

CCCCCCC(=O)[O-].[H+]
inactive: UniProt E9Q546 | UniProt K7N609
